Assay results published in PMC3770484 (European journal of medicinal chemistry, 2013).

Legend:
[1] = test system: human tumor cell line panel (A549, KB, KBvin, and DU145); experiment: SRB cytotoxicity, range over the whole HTCL panel; type: cell-based; settings: read-out: GI50 range over HTCL panel
Outline: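 Sulforhodamine B growth assay on human A-549, KB, DU145 and KBvin lines; KBvin is a vincristine-resistant, P-gp-expressing KB subline. Paclitaxel served as reference.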

[2] = test system: tubulin (colchicine site); experiment: Inhibition of [3H]colchicine binding to tubulin; settings: tubulin 1 μM, [3H]colchicine 5 μM, 10 min at 37 °C, ± SD
Outline: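 Tritiated colchicine (5.0 μM) incubated with 1.0 μM tubulin and test compound at 5.0 or 1.0 μM for 10 min at 37 °C. At this point about 40-60% of maximum colchicine binding occurs in controls. Percent inhibition of binding reported. Compounds inhibiting by more than 80% at 5 μM were retested at 1 μM.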

Row | Structure (SMILES) | GI50 [1] [nM] | Inhibition of colchicine binding (%) inhibition ([2]; inhibitor at 1 μM) [%] | Inhibition of colchicine binding (%) inhibition ([2]; inhibitor at 5 μM) [%]
1 | COc1ccc2c(c1)CCCN2c1nc(Cl)nc2ccccc12 [Compound 6d, N-(2′-Chloroquinazol-4′-yl)-6-methoxy-1,2,3,4-tetrahydroquinoline] | 1.5 to 1.7 |  | 
2 | COc1ccc(/C=C\c2cc(OC)c(OC)c(OC)c2)cc1O [CA4, combretastatin A-4] |  | 90 ± 0.2 | 98 ± 0.6
